The source of these data is ChEMBL document CHEMBL4033799, “Stable and Long-Lasting, Novel Bicyclic Peptide Plasma Kallikrein Inhibitors for the Treatment of Diabetic Macular Edema” (J Med Chem, 2018).

pKi: −log10 of the molar value. Activity calls are given as the source filed them. The rule behind the calls is not given here. *1 amine or outer side, *2 acyl side, *3 side chain or, on linkers, in order; H or OH if unused. Where a SMILES comes first, the peptide text is derived from it. Bridges are numbered along the chain shown (N, C = ends). TBMB = c1c(C[*:1])cc(C[*:3])cc1C[*:2]

Data set [1] concerns Rattus norvegicus. The data set can be described thus: Antiinflammatory activity in Sprague-Dawley rat assessed as inhibition carrageenan-induced paw edema at 30 mg/kg, ip pretreated for 15 mins followed by carrageenan challenge measured at 1 hr post carrageenan challenge. Format: functional. The method, boiled down: (§1)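 Male Sprague-Dawley rats received peptide IP (30, 10 or 3 mg/kg), or indomethacin IP at 5 mg/kg, 15 min before subplantar carrageenan. Paw volume was followed over time against a vehicle group.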
On the technique in general: In the carrageenan paw model, swelling and tenderness develop within hours.

The subject of data set [2] is Plasma. The data set can be described thus: Anti-coagulating activity in factor 8-deficient human plasma assessed as increase in coagulation time at 10 uM by aPTT assay. In kind it is functional. The method, boiled down:
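Clotting time measured on a coagulation analyzer using actin FS, 0.025 M CaCl2, FVIII-deficient human plasma and Owren's Veronal Buffer pH 7.35, run per the manufacturer's instructions. Peptide tested from zero (vehicle) up to 10 μM. Each point is the mean ± SD of triplicates.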

Data set [3] relates to Rattus norvegicus. Description: Antiinflammatory activity in Sprague-Dawley rat assessed as inhibition carrageenan-induced paw edema at 30 mg/kg, ip pretreated for 15 mins followed by carrageenan challenge measured at 4 hrs post carrageenan challenge. In kind it is functional. The method, boiled down:
as §1

Data set [4] relates to Rattus norvegicus. Description: Antiinflammatory activity in Sprague-Dawley rat assessed as inhibition carrageenan-induced paw edema at 30 mg/kg, ip pretreated for 15 mins followed by carrageenan challenge measured at 2 hrs post carrageenan challenge. In kind it is functional. The method in brief: as §1
Data set [5] deals with Rattus norvegicus. The data set can be described thus: Antidiabetic activity in STZ-induced diabetic Brown-Norway rat model assessed as reduction in retinal vascular leakage at 100 ug/eye administered via ivt measured at 4 weeks post diabetes onset relative to control. In kind it is functional. The method, boiled down: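 Diabetes was induced with STZ in male Brown-Norway rats. Peptide was given intravitreally at 100 μg/eye. Retinal vascular permeability was read as FITC-BSA extravasation 4 weeks after diabetes onset and compared with vehicle-treated diabetic rats. A soluble VEGF-trap served as positive control.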

Data set [6] concerns the target Coagulation factor X (Homo sapiens, UniProt P00742). The data set can be described thus: Inhibition of recombinant human C-terminal 10His-tagged factor Xa (24 to 488 residues) expressed in baculovirus derived insect sf21 cells using fluorogenic Mca-RPKPVE-Nval-WRK(Dnp)-NH2 peptide as substrate by fluorescence based assay. The method, boiled down:
(§2)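 Human serine proteases were assayed with substrates and conditions set by each supplier's recommendations. Peptides were first screened at 50 μM. Where inhibition was detected, Ki was determined from activity across peptide concentrations using a tight-binding rate equation.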

For data set [7], the system named is Rattus norvegicus. Description: Antiinflammatory activity in Sprague-Dawley rat carrageenan-induced paw edema model assessed as inhibition of paw edema AUC (0 to 2 hrs) at 10 to 30 mg/kg, ip pretreated for 15 mins followed by carrageenan challenge. In kind it is functional, organism-based. The method, boiled down: as §1
Data set [8] addresses T1, Complement C1s subcomponent (Homo sapiens, UniProt P09871).
T1 sequence (P09871 whole entry): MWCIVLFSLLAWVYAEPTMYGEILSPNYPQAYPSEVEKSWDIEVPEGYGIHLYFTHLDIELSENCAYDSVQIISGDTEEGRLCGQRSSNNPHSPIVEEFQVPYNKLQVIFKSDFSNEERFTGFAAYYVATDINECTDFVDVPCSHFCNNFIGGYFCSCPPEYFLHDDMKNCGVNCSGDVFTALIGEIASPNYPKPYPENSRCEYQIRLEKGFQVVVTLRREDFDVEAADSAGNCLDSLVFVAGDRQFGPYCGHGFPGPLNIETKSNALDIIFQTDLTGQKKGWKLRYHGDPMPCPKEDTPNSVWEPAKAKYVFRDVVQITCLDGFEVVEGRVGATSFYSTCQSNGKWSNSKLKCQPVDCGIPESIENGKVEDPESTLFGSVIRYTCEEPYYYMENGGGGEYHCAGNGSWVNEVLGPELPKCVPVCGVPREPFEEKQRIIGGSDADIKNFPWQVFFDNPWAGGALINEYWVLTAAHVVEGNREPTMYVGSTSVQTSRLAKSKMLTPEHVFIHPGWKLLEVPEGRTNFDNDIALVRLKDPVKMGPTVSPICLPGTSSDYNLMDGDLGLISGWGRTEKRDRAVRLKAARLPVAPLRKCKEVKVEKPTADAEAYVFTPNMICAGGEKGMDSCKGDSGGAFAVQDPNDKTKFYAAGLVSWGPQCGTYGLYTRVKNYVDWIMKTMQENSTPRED
Description: Inhibition of recombinant human C-terminal 6His-tagged complement component C1s (1 to 688 residues) expressed in mouse NS0 cells using fluorogenic Z-Lys-SBzl peptide as substrate after 5 mins by fluorescence based assay. The method, boiled down: as §2

Data set [9] addresses Kallikrein-6 (Homo sapiens, UniProt Q92876). Description: Inhibition of recombinant human C-terminal His-tagged KLK6 isoform 1 (1 to 244 residues) expressed in HEK293 cells using fluorogenic Boc-QARAMC peptide as substrate by fluorescence based assay. The method in brief: as §2
Data set [10] relates to Mus musculus. The data set can be described thus: Antidiabetic activity in STZ-induced diabetic C57BL/6J mouse model assessed as reduction in retinal vascular permeability at 100 ug administered 4 times via ivt measured at 8 weeks post diabetes onset relative to control. In kind it is functional. The method in brief: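 Diabetes was induced with STZ in male C57BL/6J mice. Peptide was given as repeated intravitreal injections (4 × 100 μg). Retinal permeability was read as FITC-BSA extravasation 8 weeks after diabetes onset and compared with vehicle-treated diabetic mice. The anti-VEGFR2 antibody DC101 (6.2 μg/eye, single dose) served as positive control.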

Data set [11] addresses T2, Cathepsin G (Homo sapiens, UniProt P08311).
T2 sequence (P08311 whole entry): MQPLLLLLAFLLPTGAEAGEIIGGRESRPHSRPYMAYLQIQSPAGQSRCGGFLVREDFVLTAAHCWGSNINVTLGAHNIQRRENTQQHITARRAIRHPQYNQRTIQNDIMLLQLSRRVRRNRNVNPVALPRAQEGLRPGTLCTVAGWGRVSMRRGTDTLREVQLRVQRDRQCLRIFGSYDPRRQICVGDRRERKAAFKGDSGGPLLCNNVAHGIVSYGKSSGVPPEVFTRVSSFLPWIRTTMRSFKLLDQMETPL
The data set can be described thus: Inhibition of recombinant human Cathepsin-G. The method in brief: (§3)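 Panel of human serine proteases. Substrates and assay conditions followed each supplier's recommendations. Peptides were first screened at 50 μM. Where inhibition was detectable, hydrolytic activity was measured across a range of peptide concentrations. Ki was obtained by fitting to the tight-binding inhibitor rate equation.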

The test system of data set [12] is Rattus norvegicus. Description: Antiinflammatory activity in ip dosed Sprague-Dawley rat carrageenan-induced paw edema model assessed as inhibition of edema pretreated for 15 mins followed by carrageenan challenge measured up to 6 hrs. Format: functional, organism-based. The method, boiled down:
as §1

The target of data set [13] is Prothrombin (Homo sapiens, UniProt P00734). The data set can be described thus: Inhibition of recombinant human alpha thrombin using fluorogenic peptide as substrate by fluorescence based assay. The method, boiled down: as §3
For data set [14], the species on record is Oryctolagus cuniculus. Description: Inhibition of plasma kallikrein in rabbit plasma using HMWK as substrate assessed as suppression of kaolin-activated protein induced bradykinin release at 2 uM preincubated for 15 mins followed by substrate addition measured after 15 min by ELISA.
A short description of data set [15]: Aqueous solubility of the compound in buffer. Format: physicochemical.
In data set [16] the test system is Plasma. The data set can be described thus: Stability in rat plasma at 50 uM incubated for 2 days by MALDI-TOF analysis. Format: ADME, cell-free. The settings on record: 48 h. The method, boiled down: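 Qualitative stability test. 1 mM DMSO stock diluted into citrated rat plasma to 50 μM and held at 37 °C for up to 2 days. Aliquots at time points quenched in 1:1 acetonitrile/methanol and centrifuged. Supernatant mixed with 30 mM ammonium bicarbonate. Parent mass and protease metabolites detected by MALDI-TOF.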

For data set [17], the target named is Plasma kallikrein (Rattus norvegicus, UniProt P14272). The data set can be described thus: Inhibition of recombinant Sprague-Dawley rat plasma kallikrein using fluorogenic H-Pro-Phe-Arg-AMC peptide as substrate preincubated for 15 mins followed by substrate addition measured by fluorescence-based assay. Conditions: read-out: Ki(app).
Data set [18] concerns the target Plasma kallikrein (Homo sapiens, UniProt P03952). Description: Inhibition of human plasma kallikrein using fluorogenic H-Pro-Phe-Arg-AMC peptide as substrate preincubated for 15 mins followed by substrate addition measured by fluorescence-based assay. Conditions: read-out: Ki(app).

As usually defined, the inhibition in vivo is the relative decrease from the control value, in per cent. In general, pKi refers to the negative decadic logarithm of the Ki, by convention in mol/L.

Regarding `CC(=O)N[C@H]1CSCc2cc3cc(c2)CSC[C@H](NC(=O)[C@H](CCCCNC(=N)N)NC(=O)[C@H](Cc2ccc(O)cc2)NC(=O)[C@@H]2CCN2C(=O)[C@H](Cc2ccccc2)NC(=O)[C@H](CO)NC1=O)C(=O)N[C@@H](C)CN[C@@H](Cc1cnc[nH]1)C(=O)N[C@@H](CCC(N)=O)C(=O)N[C@@H](CC(=O)O)C(=O)N[C@@H](CC(C)C)C(=O)N[C@H](C(=O)O)CSC3`, the inhibition in vivo at 30 mg/kg is 90% in [1], 32% in data set [3] and 52% in data set [4]. Also, in [2], the Activity turned out to be 15%. The “inhibition (INH)” value in data set [5] is reported as 30%.

`CC(=O)N[C@H]1CSCc2cc3cc(c2)CSC[C@@H](NC(=O)[C@H](CCCCNC(=N)N)NC(=O)[C@H](Cc2ccc(O)cc2)NC(=O)C2CCN2C(=O)[C@H](Cc2ccccc2)NC(=O)[C@H](CO)NC1=O)C(=O)N[C@@H](C)CN[C@@H](Cc1cnc[nH]1)C(=O)N[C@@H](CCC(N)=O)C(=O)N[C@@H](CC(=O)O)C(=O)N[C@@H](CC(C)C)C(=O)N[C@H](C(=O)O)CSC3` (stereo partly drawn): the pKi in data set [6], in [8], in data set [9], in [11] and in data set [13] was less than 4.30 throughout. Further, in data set [7], the inhibition result is “Active”. The inhibition result in data set [10] and in [14] was “inactive” each time. In [12], the inhibition result is “Dose-dependent effect”.

For the molecule `CC(C)C[C@@H]1NC(=O)[C@@H]2CCCN2C(=O)[C@H](C)NC(=O)[C@H](CC(=O)O)NC(=O)[C@H](Cc2c[nH]c3ccccc23)NC(=O)[C@@H]2CCCN2C(=O)[C@@H]2CSCc3cc(cc(c3)CSC[C@@H](C(=O)N[C@@H](C)C(=O)O)NC1=O)CSC[C@H](NC(=O)[C@H](C)N)C(=O)N[C@@H](CC(N)=O)C(=O)N[C@@H]([C@@H](C)O)C(=O)N[C@@H](Cc1c[nH]c3ccccc13)C(=O)N[C@@H](CC(N)=O)C(=O)N1CCC[C@H]1C(=O)N[C@@H](Cc1c[nH]c3ccccc13)C(=O)N2` (H-ACNTWNPWCPWDAPLCA-OH; linker 2-9-16 via TBMB), the solubility result in [15] was “Insoluble”. In addition, the Stability result in [16] is recorded as “Unstable”. In addition, the values for the pKi in data set [17] and in [18] were 9.40 and 8.64, respectively.
